# Experimental data reported in ChEMBL document CHEMBL1141109, “Synthesis of an estrogen receptor beta-selective radioligand: 5-[18F]fluoro-(2R,3S)-2,3-bis(4-hydroxyphenyl)pentanenitrile and comparison of in vivo distribution with 16alpha-[18F]fluoro-17beta-estradiol” (J Med Chem, 2005).
# Experiments:
# [1] = Biodistribution of [18F]FEDPN in beta estrogen receptor knock out mouse muscle after 30 min; (n=3); format: ADME, organism-based, Muscle tissue; conditions: in vivo, 0.5 h
# Method in brief: (§1)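 αERKO and βERKO mice, staged by daily vaginal smears and kept on estrogen-free chow, were studied in a nonestrous stage. Each mouse received 11 μCi of tracer in 130 μL of 10% ethanol/saline. Mice were killed at 30 min, 1 h or 2 h (n = 3 each). Organs were removed, blotted, weighed and gamma-counted against an injectate standard. Uptake is given as %ID/g ± SD.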
# [2] = Biodistribution of [18F]FEDPN in beta estrogen receptor knock out mouse thymus after 2 h; (n=3); format: ADME, organism-based; conditions: in vivo; method in brief: as §1
# [3] = Biodistribution of [18F]FEDPN in beta estrogen receptor knock out mouse spleen after 2 h; (n=3); format: ADME, organism-based; conditions: in vivo; method in brief: as §1
# [4] = Biodistribution of [18F]FEDPN in beta estrogen receptor knock out mouse brain after 2 h; (n=3); format: ADME, organism-based; conditions: in vivo; method in brief: as §1
# [5] = Biodistribution of [18F]-FEDPN in rat blood after 1 hr when given in tail vein; (n=5); format: ADME, organism-based; conditions: in vivo, iv
# Method in brief: (§2)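 Immature female Sprague–Dawley rats (<25 days old) anesthetized with isoflurane/O2. Given 20 µCi tracer by tail vein in 150 µL of 20% ethanol/saline. […] Killed at 30 min, 1 h or 2 h. Blood and organs blotted, weighed and gamma-counted against a standard dilution of the injectate. Reported as %ID/g ± SD, n=5.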
# [6] = Biodistribution of [18F]-FEDPN in rat fat after 30 min when given in tail vein; (n=5); format: ADME, organism-based, Adipose tissue; conditions: in vivo, iv, 0.5 h; method in brief: as §2
# [7] = Biodistribution of [18F]-FEDPN in rat thymus after 2 hr when given in tail vein; (n=5); format: ADME, organism-based; conditions: in vivo, iv; method in brief: as §2
# [8] = Biodistribution of [18F]-FEDPN in rat blood after 1 hr block when given in tail vein; (n=5); format: ADME, organism-based; conditions: in vivo, iv; method in brief: as §2
# [9] = Biodistribution of [18F]FEDPN in rat liver after 1 h block when given in tail vein; (n=5); format: ADME, organism-based; conditions: in vivo, iv
# Method in brief: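 Immature female Sprague–Dawley rats (<25 days old) under isoflurane/O2 got 20 µCi tracer in 150 µL 20% ethanol/saline by tail vein. […] Rats were killed at 30 min, 1 h or 2 h. Organs were blotted, weighed and gamma-counted against an injectate standard. Data are %ID/g ± SD, five rats per point.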
# [10] = Biodistribution of [18F]-FEDPN in rat muscle after 1 hr block when given in tail vein; (n=5); format: ADME, organism-based, Muscle tissue; conditions: in vivo, iv; method in brief: as §2
# [11] = Biodistribution of [18F]-FEDPN in rat spleen after 1 hr block when given in tail vein; (n=5); format: ADME, organism-based; conditions: in vivo, iv; method in brief: as §2
# [12] = Biodistribution of [18F]-FEDPN in rat uterus after 1 hr block when given in tail vein; (n=5); format: ADME, organism-based; conditions: in vivo, iv; method in brief: as §2
# [13] = Biodistribution of [18F]FEDPN in beta estrogen receptor knock out mouse heart after 2 h; (n=3); format: ADME, organism-based; conditions: in vivo; method in brief: as §1
# [14] = Biodistribution of [18F]FEDPN in alpha estrogen receptor knock out mouse bone after 30 min; (n=3); format: ADME, organism-based, Bone element; conditions: in vivo, 0.5 h
# Method in brief: (§3)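 ERKO female mice (αERKO or βERKO), rested 48 h after shipping, placed on estrogen-free chow, and staged by daily vaginal smears. Injected in a nonestrous stage with 11 µCi [18F]FEDPN in 130 µL of 10% ethanol/saline. Killed at 30 min, 1 h or 2 h. Organs counted and reported as %ID/g ± SD, three animals per point.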
# [15] = Biodistribution of [18F]FEDPN in alpha estrogen receptor knock out mouse ovaries after 2 h; (n=3); format: ADME, organism-based, Female gonad; conditions: in vivo; method in brief: as §1
# [16] = Biodistribution of [18F]FEDPN in beta estrogen receptor knock out mouse brain after 30 min; (n=3); format: ADME, organism-based; conditions: in vivo, 0.5 h; method in brief: as §1
# [17] = Biodistribution of [18F]FEDPN in beta estrogen receptor knock out mouse heart after 30 min; (n=3); format: ADME, organism-based; conditions: in vivo, 0.5 h; method in brief: as §1
# [18] = Biodistribution of [18F]FEDPN in alpha estrogen receptor knock out mouse fat after 30 min; (n=3); format: ADME, organism-based, Adipose tissue; conditions: in vivo, 0.5 h; method in brief: as §3
# [19] = Biodistribution of [18F]FEDPN in alpha estrogen receptor knock out mouse spleen after 2 h; (n=3); format: ADME, organism-based; conditions: in vivo; method in brief: as §1
# [20] = Biodistribution of [18F]FEDPN in alpha estrogen receptor knock out mouse thymus after 2 h; (n=3); format: ADME, organism-based; conditions: in vivo; method in brief: as §1
# [21] = Biodistribution of [18F]FEDPN in beta estrogen receptor knock out mouse ovaries after 2 h; (n=3); format: ADME, organism-based, Female gonad; conditions: in vivo; method in brief: as §1
# [22] = biological target: Estrogen receptor (Mus musculus) (UniProt O08537+P19785); experiment: Ratio of [18F]FEDPN uptake in ovaries of ERbeta KO-mouse (diestrus) and ERalpha KO-mouse (nonestrus) after 30 min
# Estrogen receptor (Mus musculus), sequence (O08537 whole entry, looked up): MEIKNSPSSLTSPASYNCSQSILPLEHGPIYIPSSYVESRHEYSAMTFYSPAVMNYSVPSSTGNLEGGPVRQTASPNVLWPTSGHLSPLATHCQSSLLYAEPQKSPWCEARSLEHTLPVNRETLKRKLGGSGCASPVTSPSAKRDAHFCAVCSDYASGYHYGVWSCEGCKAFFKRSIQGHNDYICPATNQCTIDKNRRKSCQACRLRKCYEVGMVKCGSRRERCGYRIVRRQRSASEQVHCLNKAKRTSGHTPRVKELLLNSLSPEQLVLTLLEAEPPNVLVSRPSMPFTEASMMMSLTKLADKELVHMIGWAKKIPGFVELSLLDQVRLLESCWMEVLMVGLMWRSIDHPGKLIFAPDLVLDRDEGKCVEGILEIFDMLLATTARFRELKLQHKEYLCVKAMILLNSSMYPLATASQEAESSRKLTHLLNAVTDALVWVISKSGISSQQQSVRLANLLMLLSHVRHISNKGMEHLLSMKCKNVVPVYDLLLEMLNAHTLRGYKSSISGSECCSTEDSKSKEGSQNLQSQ
# Estrogen receptor (Mus musculus), sequence (P19785 whole entry, looked up): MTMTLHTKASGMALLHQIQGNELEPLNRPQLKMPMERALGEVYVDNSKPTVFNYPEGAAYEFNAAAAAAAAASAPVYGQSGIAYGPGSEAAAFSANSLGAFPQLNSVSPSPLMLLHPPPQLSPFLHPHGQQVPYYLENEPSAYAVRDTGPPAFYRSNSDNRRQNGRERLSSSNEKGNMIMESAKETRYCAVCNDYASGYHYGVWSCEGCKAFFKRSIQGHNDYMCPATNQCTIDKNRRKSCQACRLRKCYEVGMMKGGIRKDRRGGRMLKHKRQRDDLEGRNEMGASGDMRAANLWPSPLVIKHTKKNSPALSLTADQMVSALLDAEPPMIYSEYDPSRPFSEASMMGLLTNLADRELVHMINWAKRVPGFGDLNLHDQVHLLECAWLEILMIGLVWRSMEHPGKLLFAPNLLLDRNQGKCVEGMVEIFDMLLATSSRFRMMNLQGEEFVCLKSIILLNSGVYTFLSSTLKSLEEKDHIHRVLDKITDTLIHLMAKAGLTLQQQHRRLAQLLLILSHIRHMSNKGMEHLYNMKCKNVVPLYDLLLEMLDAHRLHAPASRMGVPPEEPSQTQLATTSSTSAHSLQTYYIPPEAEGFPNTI
# [23] = Biodistribution of [18F]FES in alpha estrogen receptor knock out mouse uterus after 30 min; (n=3); format: ADME, organism-based; conditions: in vivo, 0.5 h
# [24] = Biodistribution of [18F]FES in beta estrogen receptor knock out mouse uterus after 2 h; (n=3); format: ADME, organism-based; conditions: in vivo
# [25] = Biodistribution of [18F]FES in alpha estrogen receptor knock out mouse lung after 2 h; (n=3); format: ADME, organism-based; conditions: in vivo
# Method in brief: (§4)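 Female αERKO mice were rested 48 h after shipping and fed estrogen-free chow. They were staged by daily vaginal smears and studied in diestrus. Each received 13 µCi [18F]FES in 100 µL 10% ethanol/saline and was sacrificed at 30 min, 1 h or 2 h (n = 3 per time). Tissue uptake is given as %ID/g ± SD.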
# [26] = Biodistribution of [18F]FES in beta estrogen receptor knock out mouse fat after 30 min; (n=3); format: ADME, organism-based, Adipose tissue; conditions: in vivo, 0.5 h
# [27] = Biodistribution of [18F]FES in beta estrogen receptor knock out mouse kidney after 1 h; (n=3); format: ADME, organism-based; conditions: in vivo
# [28] = Biodistribution of [18F]FES in beta estrogen receptor knock out mouse muscle after 1 h; (n=3); format: ADME, organism-based, Muscle tissue; conditions: in vivo
# [29] = Biodistribution of [18F]FES in alpha estrogen receptor knock out mouse fat after 2 h; (n=3); format: ADME, organism-based, Adipose tissue; conditions: in vivo; method in brief: as §4
# [30] = Biodistribution of [18F]FES in alpha estrogen receptor knock out mouse fat after 30 min; (n=3); format: ADME, organism-based, Adipose tissue; conditions: in vivo, 0.5 h; method in brief: as §4
# [31] = Biodistribution of [18F]-FES in alpha estrogen receptor knock out mouse muscle after 1 h; (n=3); format: ADME, organism-based, Muscle tissue; conditions: in vivo; method in brief: as §4
# [32] = Biodistribution of [18F]FES in alpha estrogen receptor knock out mouse spleen after 1 h; (n=3); format: ADME, organism-based; conditions: in vivo
# [33] = Biodistribution of [18F]FES in beta estrogen receptor knock out mouse ovaries after 2 h; (n=3); format: ADME, organism-based, Female gonad; conditions: in vivo
# [34] = Biodistribution of [18F]FES in beta estrogen receptor knock out mouse liver after 30 min; (n=3); format: ADME, organism-based; conditions: in vivo, 0.5 h
# [35] = Biodistribution of [18F]FES in alpha estrogen receptor knock out mouse blood after 30 min; (n=3); format: ADME, organism-based; conditions: in vivo, 0.5 h; method in brief: as §4
# [36] = Biodistribution of [18F]FES in alpha estrogen receptor knock out mouse brain after 30 min; (n=3); format: ADME, organism-based; conditions: in vivo, 0.5 h
# Method in brief: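 Female αERKO mice rested 48 h after shipping and fed estrogen-free chow. Estrous stage was checked by daily vaginal smears, and mice were used in diestrus. Each received 13 µCi [18F]FES in 100 µL 10% ethanol/saline. Animals were sacrificed at 30 min, 1 h or 2 h (n = 3 each). Tissue uptake is reported as %ID/g ± SD.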
# [37] = Biodistribution of [18F]FES in beta estrogen receptor knock out mouse muscle after 30 min; (n=3); format: ADME, organism-based, Muscle tissue; conditions: in vivo, 0.5 h
structure (smiles),measurement,setting,value
N#C[C@H](c1ccc(O)cc1)[C@@H](CCF)c1ccc(O)cc1,Biodistribution,[1],1.45 %ID/g
same,Biodistribution,[2],0.11 %ID/g
same,Biodistribution,[3],0.12 %ID/g
same,Biodistribution,[4],0.3 %ID/g
same,Biodistribution,[5],0.55 %ID/g
same,Biodistribution,[6],0.57 %ID/g
same,Biodistribution,[7],0.08 %ID/g
same,Biodistribution,[8],0.3 %ID/g
same,Biodistribution,[9],0.76 %ID/g
same,Biodistribution,[10],0.2 %ID/g
same,Biodistribution,[11],0.1 %ID/g
same,Biodistribution,[12],0.34 %ID/g
same,Biodistribution,[13],0.21 %ID/g
same,Biodistribution,[14],3.47 %ID/g
same,Biodistribution,[15],0.28 %ID/g
same,Biodistribution,[16],0.93 %ID/g
same,Biodistribution,[17],1.6 %ID/g
same,Biodistribution,[18],0.57 %ID/g
same,Biodistribution,[19],0.12 %ID/g
same,Biodistribution,[20],0.28 %ID/g
same,Biodistribution,[21],0.17 %ID/g
same,Ratio,[22],1.32
C[C@]12CC[C@@H]3c4ccc(O)cc4CC[C@H]3[C@@H]1C[C@@H](F)[C@@H]2O [FLUOROESTRADIOL],Biodistribution,[23],2.4 %ID/g
same,Biodistribution,[24],9.23 %ID/g
same,Biodistribution,[25],0.17 %ID/g
same,Biodistribution,[26],2.01 %ID/g
same,Biodistribution,[27],2.14 %ID/g
same,Biodistribution,[28],1.29 %ID/g
same,Biodistribution,[29],0.09 %ID/g
same,Biodistribution,[30],1.51 %ID/g
same,Biodistribution,[31],0.18 %ID/g
same,Biodistribution,[32],0.19 %ID/g
same,Biodistribution,[33],3.4 %ID/g
same,Biodistribution,[34],9.45 %ID/g
same,Biodistribution,[35],0.65 %ID/g
same,Biodistribution,[36],0.41 %ID/g
same,Biodistribution,[37],1.7 %ID/g
